The values that follow come from ChEMBL document CHEMBL1828628, “Discovery of a tetrahydroisoquinoline-based hydroxamic acid derivative (ZYJ-34c) as histone deacetylase inhibitor with potent oral antitumor activities” (J Med Chem, 2011).

Active and inactive are the calls of the source. The calls are words filed in the database; no cut-off is given here.

For one series, the system named is H22. As to the kind of experiment: Antitumor activity against mouse H22 cells xenografted in Kunming mouse assessed as reduction of pulmonary metastatic nodes in lungs at 90 mg/kg, po qd for 14 days. The format is functional, organism-based. The arrangement: dose 90 mg/kg.
Series [1] has as its system Mus musculus. As to the kind of experiment: Toxicity in human MDA-MB-231 cells xenografted BALB/c nu mouse assessed as change in body weight at 90 mg/kg, ip qd for 19 days. To be noted: in vivo, 456 h. The series is classed as organism-based. The arrangement: dose 90 mg/kg, route intraperitoneal. The method, boiled down:
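Female BALB/c-nu mice, 5–6 weeks old, bearing subcutaneous right-flank xenografts. Mice were randomized 6 per group at about 100 mm3 tumor size. Dosing was oral or intraperitoneal for 19 days; controls received an equal volume of PBS containing DMSO. Body weight was monitored regularly during treatment, and tumors were measured by caliper every three days.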
On the technique in general: In xenograft studies the graft and the host belong to different species.

The test system of series [2] is Mus musculus. As to the kind of experiment: Toxicity in mouse H22 cells xenografted Kunming mouse assessed as signs of organ toxicity at 90 mg/kg, po qd for 19 days. The series is classed as organism-based. The arrangement: dose 90 mg/kg, route oral. To be noted: in vivo, 456 h.
Series [3] deals with MDA-MB-231. Put plainly: Antitumor activity against human MDA-MB-231 cells xenografted in BALB/c nu mouse assessed as tumor growth inhibition at 90 mg/kg, ip qd for 19 days relative to control. The series is classed as functional. To be noted: route intraperitoneal; for inhibition in vivo at 90 mg/kg: Mus musculus, MDA-MB-231, ip, 456 h, read-out: TGI.
The subject of series [4] is Mus musculus. Put plainly: Toxicity in mouse H22 cells xenografted Kunming mouse assessed as change in body weight at 90 mg/kg, po qd for 19 days. The format is organism-based. The arrangement: dose 90 mg/kg, route oral. To be noted: in vivo, 456 h.
The target in series [5] is 72 kDa type IV collagenase (Homo sapiens) (UniProt P08253). Put plainly: Inhibition of MMP2.
Chain of 72 kDa type IV collagenase (Homo sapiens) (P08253 110-660 limits assumed): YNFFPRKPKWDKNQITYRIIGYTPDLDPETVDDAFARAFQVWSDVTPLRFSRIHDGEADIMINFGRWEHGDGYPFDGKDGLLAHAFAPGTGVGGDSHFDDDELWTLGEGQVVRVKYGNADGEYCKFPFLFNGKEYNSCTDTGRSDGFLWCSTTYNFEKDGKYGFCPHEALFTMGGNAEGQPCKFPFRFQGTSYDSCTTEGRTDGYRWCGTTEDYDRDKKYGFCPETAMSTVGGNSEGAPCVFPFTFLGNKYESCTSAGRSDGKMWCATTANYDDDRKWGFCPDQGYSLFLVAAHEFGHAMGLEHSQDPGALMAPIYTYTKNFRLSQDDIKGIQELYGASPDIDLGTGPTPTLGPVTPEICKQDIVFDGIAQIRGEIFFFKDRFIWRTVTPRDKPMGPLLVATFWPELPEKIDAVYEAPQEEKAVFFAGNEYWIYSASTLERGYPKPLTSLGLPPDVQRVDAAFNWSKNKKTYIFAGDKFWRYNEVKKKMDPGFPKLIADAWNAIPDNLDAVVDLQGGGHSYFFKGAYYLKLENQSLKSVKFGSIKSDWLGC
The target in series [6] is Aminopeptidase N (Homo sapiens) (UniProt P15144). Put plainly: Inhibition of aminopeptidase N.
Chain of Aminopeptidase N (Homo sapiens) (P15144 whole entry): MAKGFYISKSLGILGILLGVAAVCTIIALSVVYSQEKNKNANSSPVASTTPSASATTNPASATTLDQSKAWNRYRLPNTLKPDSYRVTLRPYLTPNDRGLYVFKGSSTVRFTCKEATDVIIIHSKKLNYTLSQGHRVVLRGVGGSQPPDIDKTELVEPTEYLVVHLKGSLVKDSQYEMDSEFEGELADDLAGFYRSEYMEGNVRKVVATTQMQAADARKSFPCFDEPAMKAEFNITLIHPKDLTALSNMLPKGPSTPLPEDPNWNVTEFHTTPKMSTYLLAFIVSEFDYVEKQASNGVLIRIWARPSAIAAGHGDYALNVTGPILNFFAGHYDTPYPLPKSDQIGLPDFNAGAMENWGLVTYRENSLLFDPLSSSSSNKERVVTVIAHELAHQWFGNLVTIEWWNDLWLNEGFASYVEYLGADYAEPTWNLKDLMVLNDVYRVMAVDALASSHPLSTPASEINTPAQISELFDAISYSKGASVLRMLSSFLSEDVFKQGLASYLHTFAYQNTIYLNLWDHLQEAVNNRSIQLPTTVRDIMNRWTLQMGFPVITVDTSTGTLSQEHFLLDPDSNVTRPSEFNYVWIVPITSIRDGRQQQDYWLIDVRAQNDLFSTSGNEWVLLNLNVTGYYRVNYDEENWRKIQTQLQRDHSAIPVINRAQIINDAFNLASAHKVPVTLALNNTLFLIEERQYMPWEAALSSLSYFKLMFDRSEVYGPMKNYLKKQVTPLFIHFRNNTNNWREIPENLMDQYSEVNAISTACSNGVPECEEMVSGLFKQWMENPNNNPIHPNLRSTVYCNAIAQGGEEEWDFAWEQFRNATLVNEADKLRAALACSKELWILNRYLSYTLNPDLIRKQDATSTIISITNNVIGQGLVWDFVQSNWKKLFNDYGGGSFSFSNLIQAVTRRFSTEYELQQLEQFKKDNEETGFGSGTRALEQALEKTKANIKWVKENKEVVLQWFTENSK
Series [7] has as its system MDA-MB-231. As to the kind of experiment: Cell cycle arrest in human MDA-MB-231 cells assessed as accumulation at G2 phase at 5 uM after 48 hrs using propidium iodide staining by flow cytometric analysis. The series is classed as functional, cell-based. The essentials: (§1)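 MDA-MB-231 cells were seeded at 4 × 10^5 per well and incubated overnight, then treated for 48 h. Cells were fixed overnight in 70% ethanol phosphate buffer and washed twice with PBS. They were treated with DNase-free RNase A (1 mg/mL) for 30 min, then stained with propidium iodide for 30 min in the dark at room temperature. DNA content was read by FACScan flow cytometry.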
(In general: In flow cytometry, cells or beads pass a laser one at a time.)

In series [8] the test system is MDA-MB-231. Put plainly: Cell cycle arrest in human MDA-MB-231 cells assessed as accumulation at G1 phase at 1 uM after 48 hrs using propidium iodide staining by flow cytometric analysis. The series is classed as functional, cell-based. The method, boiled down:
as §1

The term T/C denotes the ratio of treated to control.

`CC[C@H](C)[C@@H](CN1Cc2cc(OCC(=O)NO)ccc2C[C@H]1C(=O)Nc1ccc(OC)cc1)NC(=O)CC(C)(C)C`: in the series on H22, the result was Active. Moreover, the Activity result in the series on Mus musculus [1], in the series with Mus musculus [2] and in the series with Mus musculus [4] was “Non-toxic” throughout. Also, the inhibition in vivo at 90 mg/kg in the series with MDA-MB-231 [3] is -9%. For the same molecule, in the series with MDA-MB-231 [3], the T/C is 87%. Further, the inhibition entry in series [5] was “inactive”. Further, in series [6], the inhibition entry was “Active”.
`O=C(CCCCCCC(=O)Nc1ccccc1)NO`: the outcome in the series on MDA-MB-231 [7] and in the series with MDA-MB-231 [8] was Active. Besides, the result in the series with H22 was inactive. Besides, the inhibition entry in [5] is “inactive”.
`CC[C@H](C)[C@H](NC(=O)OC(C)(C)C)C(=O)N1Cc2cc(OCC(=O)NO)ccc2C[C@H]1C(=O)Nc1ccc(OC)cc1`: the outcome in the series with H22 was Active. Moreover, the Activity entry in the series on Mus musculus [1], in the series with Mus musculus [2] and in the series with Mus musculus [4] was “Non-toxic” throughout. Further, the inhibition in vivo at 90 mg/kg in the series on MDA-MB-231 [3] stood at 40%. Further, the T/C with MDA-MB-231 [3] was 63%. Besides, the inhibition result in series [5] was “inactive”. Also, in series [6], the inhibition result was “Active”.
With `CC[C@H](C)[C@@H](CN1Cc2cc(OCC(=O)NO)ccc2C[C@H]1C(=O)Nc1ccc(OC)cc1)NC(=O)OC(C)(C)C`, in the series with H22, the result was Active. Also, the Activity entry in the series with Mus musculus [1], in the series on Mus musculus [2] and with Mus musculus [4] was “Non-toxic” each time. Also, the inhibition in vivo at 90 mg/kg in the series on MDA-MB-231 [3] stood at 55%. The T/C in the series on MDA-MB-231 [3] is reported as 47%. Also, the inhibition entry in [5] is “inactive”. The inhibition entry in [6] is “Active”.
